Data: ChEMBL document CHEMBL4665734, “Optimization of globomycin analogs as novel gram-negative antibiotics” (Bioorg Med Chem Lett, 2020)
Converted amounts (≈) assume the structure as drawn. Starred links: 1 amine or outer side, 2 acyl side, 3 side chain; linkers in the order of their positions; H or OH if unused. Non-standard residues stand in square brackets, D forms with d. Residues, ends and D or L forms follow the SMILES beside them. *: point of attachment. dAlaψ(CH2NBu)Nle = CCCC[C@@H](C(=O)[*:2])N(CCCC)C[C@@H](C)N[*:1]; X7 = CCCCCC[C@@H](O[C@H](C)CN[*:1])[C@@H](C)C(=O)[*:2]; Cyclobutyl(trans-3-NH2) = N[C@H]1C[C@H](*)C1; X4 = CCCCCCN(CCN[*:1])[C@@H](C)C(=O)[*:2]; aThr = C[C@H](O)[C@H](N)C(=O)O; NMeL = CN[C@@H](CC(C)C)C(=O)O; Chg = N[C@H](C(=O)O)C1CCCCC1; NMeNva = CCC[C@H](NC)C(=O)O; Dap = NC[C@H](N)C(=O)O

Assays:
[1] = Lipophilicity, logD of the compound at pH 7.4; conditions: buffer, pH 7.4, logD
[2] = Stability of the compound in human plasma assessed as parent compound remaining after 24 hrs; format: ADME, cell-free; conditions: read-out: Stabilty
In short: (§1)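 Test compound incubated for 24 hour in human, rat or mouse plasma. Stability is reported as the percentage of parent compound remaining.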

[3] = Stability of the compound in mouse plasma assessed as parent compound remaining after 24 hrs; format: ADME, cell-free; conditions: read-out: Stabilty; in short: as §1
[4] = Stability of the compound in rat plasma assessed as parent compound remaining after 24 hrs; format: ADME, cell-free; conditions: read-out: Stabilty; in short: as §1
[5] = Protein binding in rat plasma; format: ADME, cell-free; conditions: for fraction unbound: read-out: PPB (converted)
[6] = Protein binding in mouse plasma; format: ADME, cell-free; conditions: for fraction unbound: read-out: PPB (converted)
[7] = Clearance in rat liver microsomes; format: ADME, Microsome
In short: (§2)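 Intrinsic clearance in rat or mouse liver microsomes, expressed in mL/min/kg.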

[8] = Clearance in mouse liver microsomes; format: ADME, Microsome; in short: as §2
[9] = Clearance in iv dosed mouse; format: ADME, organism-based; conditions: in vivo
[10] = Half life in iv dosed mouse; format: ADME, organism-based; conditions: in vivo
Escherichia coli = assay: Inhibition of LspA in Escherichia coli CFT073imp4213 harboring outer membrane-permeable mutant assessed as inhibition of bacterial growth
In short: (§3)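 Read-out is the minimum inhibitory concentration, reported in µM.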

Escherichia coli CFT073 = assay: Inhibition of LspA in wild type Escherichia coli CFT073 assessed as inhibition of bacterial growth; in short: as §3
[11] = Growth inhibition of Staphylococcus aureus USA300
Enterobacter cloacae = assay: Inhibition of LspA in Enterobacter cloacae assessed as inhibition of bacterial growth
Klebsiella pneumoniae = assay: Inhibition of LspA in Klebsiella pneumoniae assessed as inhibition of bacterial growth
Pseudomonas aeruginosa = assay: Inhibition of LspA in Pseudomonas aeruginosa assessed as inhibition of bacterial growth
Acinetobacter baumannii = assay: Inhibition of LspA in Acinetobacter baumannii assessed as inhibition of bacterial growth
Jurkat = assay: Cytotoxicity against human Jurkat cells; format: cell-based
In short: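 Jurkat cell growth assay. Result reported as antiproliferative EC50.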

[12] = Stability in mouse plasma assessed as esterase-mediated compound hydrolysis by measuring parent compound remaining after 6 hrs; format: ADME, cell-free; conditions: read-out: Stabilty
In short: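 Test compound incubated for 6 hour in human or mouse plasma. Stability is reported as the percentage of parent compound remaining.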

[13] = Clearance in iv dosed rat; format: ADME, organism-based; conditions: in vivo
[14] = Half life in iv dosed rat; format: ADME, organism-based; conditions: in vivo

| logD [1] | remaining at 24 h [4] | CLhep predicted [7] | CLhep predicted [8] | MIC (Klebsiella pneumoniae) | MIC (Pseudomonas aeruginosa) | MIC (Acinetobacter baumannii) | Compound | remaining at 24 h [2] | remaining at 24 h [3] | MIC (Escherichia coli) | MIC (Escherichia coli CFT073) | MIC [11] | further results |
| --- | --- | --- | --- | --- | --- | --- | --- | --- | --- | --- | --- | --- | --- |
| – | – | – | – | – | – | – | CCCCCC[C@H]1C(=O)N(C)[C@@H](CC(C)C)C(=O)N[C@@H](C2CCCCC2)C(=O)N[C@@H](CN)C(=O)N[C@@H]([C@H](C)O)C(=O)NCCN1C | 92% | 81% | 0.39 µM (≈ 0.254 µg/mL) | 12 µM (≈ 7.82 µg/mL) | 100 µM (≈ 65.2 µg/mL) | – |
| – | – | – | – | – | – | – | CCCCCC[C@H]1OC[C@@H](C)NC(=O)[C@H]([C@H](C)O)NC(=O)[C@H](CN)NC(=O)[C@H](C2CCCCC2)NC(=O)[C@H](CC(C)C)N(C)C(=O)[C@@H]1C | 93% | 94% | 0.034 µM (≈ 0.0232 µg/mL) | 2.9 µM (≈ 1.97 µg/mL) | 71 µM (≈ 48.3 µg/mL) | – |
| – | – | – | – | – | – | – | CCCCCCN1CCCNC(=O)[C@H]([C@H](C)O)NC(=O)[C@H](CN)NC(=O)[C@H]([C@H](C)CC)NC(=O)[C@H](CC(C)C)N(C)C(=O)[C@@H]1C | 101% | 100% | 12.5 µM (≈ 8 µg/mL) | > 100 µM | > 100 µM | – |
| 1 | 60% | 26 mL/min/kg | 34 mL/min/kg | 100 µM (≈ 70.7 µg/mL) | > 100 µM | > 100 µM | CCCCCCN1CCNC(=O)[C@H](CO[C@H]2C[C@H](N)C2)NC(=O)[C@H](CN)NC(=O)[C@H](C2CCCCC2)NC(=O)[C@H](CC(C)C)N(C)C(=O)[C@@H]1C (cyclo([Chg][Dap]S(Cyclobutyl(trans-3-NH2))[X4][NMeL])) | 110% | 95% | – | 6.3 µM (≈ 4.45 µg/mL) | 100 µM (≈ 70.7 µg/mL) | fraction unbound [5]: 0.043; fraction unbound [6]: 0.03; clearance [13]: 8.7 mL/min/kg; half-life [14]: 1.6 h; EC50 (Jurkat): > 100 µM |
| 1.5 | 58% | < 6.1 mL/min/kg | 32 mL/min/kg | 25 µM (≈ 18 µg/mL) | 100 µM (≈ 72.1 µg/mL) | 25 µM (≈ 18 µg/mL) | CCCC[C@H]1C(=O)N(C)[C@@H](CCC)C(=O)N[C@@H](C2CCCCC2)C(=O)N[C@@H](CN)C(=O)N[C@@H](CO[C@H]2C[C@H](N)C2)C(=O)N[C@H](C)CN1CCCC (cyclo([Chg][Dap]S(Cyclobutyl(trans-3-NH2))[dAlaψ(CH2NBu)Nle][NMeNva])) | 105% | 55% | – | 6.3 µM (≈ 4.54 µg/mL) | 50 µM (≈ 36.1 µg/mL) | fraction unbound [5]: 0.047; fraction unbound [6]: 0.026; clearance [13]: 24 mL/min/kg; half-life [14]: 6.8 h |
| – | – | – | – | – | – | – | CCCCCCN1CCNC(=O)[C@H]([C@H](C)O)NC(=O)[C@H](CN)NC(=O)[C@H](C2CCCCC2)NC(=O)[C@H](CC(C)C)N(C)C(=O)[C@@H]1C (cyclo([Chg][Dap][aThr][X4][NMeL])) | 95% | 112% | 0.5 µM (≈ 0.326 µg/mL) | 25 µM (≈ 16.3 µg/mL) | > 100 µM | – |
| – | – | – | – | – | – | – | CCCCCC[C@H]1O[C@H](C)CNC(=O)[C@H]([C@H](C)O)NC(=O)[C@H](CN)NC(=O)[C@H](C2CCCCC2)NC(=O)[C@H](CC(C)C)N(C)C(=O)[C@@H]1C (cyclo([Chg][Dap][aThr][X7][NMeL])) | 100% | 92% | 0.4 µM (≈ 0.272 µg/mL) | 35 µM (≈ 23.8 µg/mL) | 100 µM (≈ 68.1 µg/mL) | – |

| Compound | logD [1] | remaining at 24 h [4] | CLhep predicted [7] | CLhep predicted [8] | MIC (Klebsiella pneumoniae) | MIC (Pseudomonas aeruginosa) | MIC (Acinetobacter baumannii) | remaining at 24 h [2] | remaining at 24 h [3] | MIC (Escherichia coli) | MIC (Escherichia coli CFT073) | MIC [11] | further results |
| --- | --- | --- | --- | --- | --- | --- | --- | --- | --- | --- | --- | --- | --- |
| CCCCCC[C@H]1OC(=O)CNC(=O)[C@H]([C@H](C)O)NC(=O)[C@H](CO)NC(=O)[C@H]([C@H](C)CC)NC(=O)[C@H](CC(C)C)N(C)C(=O)[C@@H]1C | 3.1 | 1% | 37 mL/min/kg | 81 mL/min/kg | > 100 µM | > 100 µM | > 100 µM | 100% | 2% | 0.25 µM (≈ 0.164 µg/mL) | 44 µM (≈ 28.9 µg/mL) | > 100 µM | Stabilty [5]: Unstable; Stabilty [6]: Unstable; clearance [9]: 286 mL/min/kg; half-life [10]: 0.3 h; MIC (Enterobacter cloacae): 100 µM (≈ 65.6 µg/mL); EC50 (Jurkat): > 50 µM; remaining at 6 h [12]: 49% |
